Consider 1 molecule from paper PMC11912358 (RSC Advances, 2025).

For one data set, the system named is HeLa cells. The data set is described as follows: Cellular uptake by flow cytometry. In kind it is cell-based. The note with it: 150 nM peptide, 1 h, 37 °C, 5% CO2, serum-free medium, AF647 fluorescence, AF647-NEt2 control as reference. On the technique in general: Flow cytometry measures light scatter and fluorescence of single cells or particles in a stream.
Data set [1] in a line: Cytotoxicity assay using cell-counting kit-8. It is filed as cell-based. The gist of the method: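 HeLa cells (5 × 10³) exposed to dye-labelled (Alexa Fluor 647) tripeptides carrying perfluoroalkyl or alkyl chains for 1 h. Viability read with the CCK-8 reagent, and IC50 reported from this read-out.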

In the case of `C[C@H](NC(=O)CCCCCC1(C)C(=CC=CC=CC2=[N+](CCCS(=O)(=O)[O-])c3ccc(S(=O)(=O)O)cc3C2(C)C)N(CCCS(=O)(=O)O)c2ccc(S(=O)(=O)O)cc21)C(=O)N[C@@H](CC(=O)Nc1ccc(C(F)(F)C(F)(F)C(F)(F)C(F)(F)C(F)(F)C(F)(F)C(F)(F)C(F)(F)F)cc1)C(=O)N[C@@H](Cc1ccccc1)C(N)=O` (some centres unmarked) [AF647-RF-tripeptide (RF = C8F17)], the “Cellular uptake efficiency (fluorescence intensity of cells, RFI)” value in the data set with HeLa cells is listed as “comparable cellular uptake efficiencies”. For the same molecule, in data set [1], the IC50 (usually the concentration at which inhibition is half-maximal) was 41 ± 9 µM.
